{"data": "Assay results gathered from unrelated publications", "PROC": "Vitamin K-dependent protein C (PROC, Homo sapiens, UniProt P04070)", "PDE5A": "cGMP-specific 3',5'-cyclic phosphodiesterase (PDE5A, Homo sapiens, UniProt O76074)", "EDNRA": "Endothelin-1 receptor (EDNRA, Homo sapiens, UniProt P25101)", "HTR2A": "5-hydroxytryptamine receptor 2A (HTR2A, Homo sapiens, UniProt P28223)", "SIGMAR1": "Sigma non-opioid intracellular receptor 1 (SIGMAR1, Homo sapiens, UniProt Q99720)", "MALT1": "Mucosa-associated lymphoid tissue lymphoma translocation protein 1 (MALT1, Homo sapiens, UniProt Q9UDY8)", "note": "Protocols differ between the studies behind these lines."}
{"Structure (SMILES)": "C[C@H]1N=C(c2ccccc2F)c2cc(Br)ccc2-n2cnc(C(=O)O)c21", "target": "Kappa-type opioid receptor (OPRK1, Homo sapiens, UniProt P41145)", "observed": "ligand displacement", "method": "radioligand", "concentration": "10 µM", "inhibition": "52.3%"}
{"Structure (SMILES)": "CN(C)C(=O)COC(=O)Cc1ccc(OC(=O)c2ccc(NC(=N)N)cc2)cc1", "target": "PROC", "observed": "enzyme activity", "mode": "inhibitor", "concentration": "10 µM", "inhibition": "77%"}
{"Structure (SMILES)": "CCN(CC)CCCC[C@H](NC(=O)[C@H](CC(C)C)NC(=O)[C@H](C)NC(=O)[C@H](Cc1ccccc1)NC(=O)c1ccc(C(C)(C)C)cc1)C(=O)N[C@@H](CO)C(=O)OC", "target": "Adenosine receptor A2a (ADORA2A, Homo sapiens, UniProt P29274)", "observed": "ligand displacement", "method": "radioligand", "concentration": "10 µM", "inhibition": "-2%"}
{"Structure (SMILES)": "CN(CCN1CCC(OC(=O)Nc2ccccc2-c2ccccc2)CC1)C(=O)c1ccc(CN2CCC(C(N)=O)CC2)cc1", "target": "PDE5A", "observed": "enzyme activity", "mode": "inhibitor", "concentration": "1 µM", "inhibition": "0%"}
{"Structure (SMILES)": "COCc1c(-c2cc3cc(C)cc(OC)c3s2)c2c(N)ncnn2c1CN1CCNC(=O)C1", "target": "PDE5A", "observed": "enzyme activity", "mode": "inhibitor", "concentration": "10 µM", "inhibition": "8%"}
{"Structure (SMILES)": "C#Cc1n[nH]c2c(-c3cn(C(C)c4ccccn4)c(=O)[nH]c3=O)cc(F)cc12 (stereo not drawn)", "target": "Cytoplasmic tyrosine-protein kinase BMX (BMX, Homo sapiens, UniProt P51813)", "observed": "enzyme activity", "mode": "inhibitor", "concentration": "1 µM", "inhibition": "0.9%"}
{"Structure (SMILES)": "[H]/N=C(/N)c1ccc(NCc2nc3cc(C(=O)N(CCC(=O)O)c4ccccn4)ccc3n2C)cc1", "target": "PROC", "observed": "enzyme activity", "mode": "inhibitor", "concentration": "20 µM", "inhibition": "95%"}
{"Structure (SMILES)": "CC(C)=CCC[C@]1(C)C=Cc2c(O)c3c(c(CC=C(C)C)c2O1)O[C@]12C(=C[C@@H]4C[C@H]1C(C)(C)O[C@@]2(C/C=C(/C)C(=O)O)C4=O)C3=O", "target": "Histone-lysine N-methyltransferase EHMT1 (EHMT1, Homo sapiens, UniProt Q9H9B1)", "observed": "cell-free assay", "concentration": "10 µM", "inhibition": "-8%"}
{"Structure (SMILES)": "Cn1cc(-c2cccc(N3CCc4c(sc5c4CC(C)(C)C5)C3=O)c2CO)cc(Nc2ccncn2)c1=O", "target": "Sphingosine kinase 1 (SPHK1, Homo sapiens, UniProt Q9NYA1)", "observed": "enzyme activity", "mode": "inhibitor", "concentration": "1 µM", "inhibition": "5%"}
{"Structure (SMILES)": "Clc1ccc2c(C3CCN(CCc4c[nH]c5ccccc45)CC3)c[nH]c2c1", "target": "EDNRA", "observed": "ligand displacement", "method": "radioligand", "concentration": "10 µM", "inhibition": "-12%"}
{"Structure (SMILES)": "c1ccc(C(NCCNC(c2ccccc2)c2ccccc2)c2ccccc2)cc1", "target": "PDE5A", "observed": "enzyme activity", "mode": "inhibitor", "concentration": "10 µM", "inhibition": "0%"}
{"Structure (SMILES)": "O=C(Nc1cccnn1)N1CCN([C@@H]2CCOc3cc(C(F)(F)F)ccc32)CC1", "target": "Histamine H4 receptor (HRH4, Homo sapiens, UniProt Q9H3N8)", "observed": "cell-free assay", "concentration": "20 µM", "inhibition": "4%"}
{"Structure (SMILES)": "COc1ccc(S(=O)(=O)N2CCCCC2)cc1C", "target": "EDNRA", "observed": "ligand displacement", "method": "radioligand", "concentration": "10 µM", "inhibition": "< 30%"}
{"Structure (SMILES)": "CCOC(=O)c1ccc(OC(=O)CCCCCNC(=N)N)cc1", "target": "PROC", "observed": "enzyme activity", "mode": "inhibitor", "concentration": "10 µM", "inhibition": "99%"}
{"Structure (SMILES)": "OC[C@@]12C[C@@H]1[C@@H](n1cnc3c(NC(C4CCCC4)C4CCCC4)nc(Cl)cc31)[C@H](O)[C@@H]2O", "target": "HTR2A", "observed": "ligand displacement", "method": "radioligand", "concentration": "10 µM", "inhibition": "1%"}
{"Structure (SMILES)": "CC(C)N1CCC[C@H]1CNC(=O)c1cn(C2CCCC2)c(=O)c2c1c1ccccc1n2C", "target": "SIGMAR1", "observed": "ligand displacement", "method": "radioligand", "concentration": "10 µM", "inhibition": "47%"}
{"Structure (SMILES)": "CC(C)[C@H](NC(=O)OCc1ccccc1)C(=O)N[C@@H](CCCN=C(N)N)C(=O)N1CCC[C@H]1C(=O)N[C@@H](CCCN=C(N)N)C(=O)CF", "target": "MALT1", "observed": "enzyme activity", "mode": "inhibitor", "concentration": "0.1 µM", "inhibition": "97%"}
{"Structure (SMILES)": "Cn1cc(-c2cc(F)cc(N3CCn4c(cc5c4CCCC5)C3=O)c2CO)cc(Nc2ccc(N3CCN(C4COC4)CC3)cn2)c1=O", "target": "Phosphatidylinositol 4-phosphate 3-kinase C2 domain-containing subunit beta (PIK3C2B, Homo sapiens, UniProt O00750)", "observed": "enzyme activity", "mode": "inhibitor", "concentration": "0.1 µM", "inhibition": "10%"}
{"Structure (SMILES)": "N=C(N)c1ccc2cc(OC(=O)c3ccc(N=C(N)N)cc3)ccc2c1", "target": "MALT1", "observed": "enzyme activity", "mode": "inhibitor", "concentration": "10 µM", "inhibition": "49%"}
{"Structure (SMILES)": "O[C@H]1[C@H](n2cnc3c(NC(C4CCCCC4)C4CCCCC4)nc(Cl)nc32)[C@H]2C[C@@]2(CCl)[C@H]1O", "target": "HTR2A", "observed": "ligand displacement", "method": "radioligand", "concentration": "10 µM", "inhibition": "21%"}
{"Structure (SMILES)": "CC(C)Cn1cnc2c(N)nc3ccccc3c21", "target": "SIGMAR1", "observed": "ligand displacement", "method": "radioligand", "concentration": "10 µM", "inhibition": "15%"}
